This is an account of results in PubChem BioAssay.

Active and inactive are the calls of the source.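 How the source made its calls, unless noted: active means viability at or below 30% in both replicate assays; inconclusive means viability at or below 30% in just one of the two assays; inactive means the rest.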

As a reminder, the viability is a read-out of living cells in per cent, often relative to untreated cells. What is called inhibition is the drop in the measured response relative to a control, in per cent.

Assay [1] can be described thus: reduced viability of SK-BR-3 breast cancer cells – cell-based, 24 h, human, pilot screen (AID 572;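 active means viability at or below 10% of carrier control in both of two separate runs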;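 further: compound exposure lasted between 18 and 24 h rather than exactly 24 h; 100% = carrier-treated control wells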). The following applies: SK-BR-3 viability, CellTiter-Glo luminescence, at 10 µM, stronger effect = lower value. In general terms: ATP-based viability assays read luminescence as a measure of living cells.
A short description of assay [2]: HUVEC growth inhibition – cell-based, human, primary screen (AID 575).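 Further: 100% = median of untreated cell wells with 0.1% DMSO on each plate.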 Conditions: HUVEC proliferation, CellTiter-Glo luminescence, 72 h; at 10 µM; stronger effect = lower value. A digest of the protocol:
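Material: primary human umbilical vein endothelial cells / Schedule: 72 h exposure, 37 °C, 5% CO2, 30 min RT equilibration / Signal: ATP-based CellTiter-Glo luminescent read / Read-out basis: percent of median DMSO-control luminescence / Control set: 32 DMSO-only cell-control wells (high), 32 MePR drug-control wells (low) per plate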

Assay [3] is described as follows: H69AR cell proliferation blockers – human, duplicate replicates, primary screen (AID 580;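 active means viability at or under a set limit in both replicates, limit being median viability minus 3 SD, cut at about 48% in these data, passing the limit was not always enough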;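 further: 100% = mean luminescence of untreated wells and 0% = no signal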). The following applies: H69AR lung tumor cells viability, ATP luminescence, 72 h; at 10 µM; stronger effect = lower value.
Assay [4] in a line: MRP1 drug-resistance reversers in H69AR cells – cell-based, doxorubicin co-treatment, pilot screen (AID 601;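 active means viability loss from added drug above about 55%, and viability with drug at most 40%, in both replicates, limit read from the data, passing the limit was not always enough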). The following applies: CellTiter-Glo, 72 h, at 10 µM; for differential viability (reversal): stronger effect = higher value.
Assay [5] is described as follows: yeast transport mutant growth inhibition pilot in 384-well plates, post-Golgi transport modulator project (AID 636; in the data active means inhibition above about 31%). Conditions: absorbance 615 nm, about 18 h, stronger effect = higher value.
Assay [6] can be described thus: growth suppression of yeast trafficking mutant, preliminary HTS, modulators of trafficking downstream of Golgi apparatus project, 1536-format plate, OD 615 nm (AID 637; in the data active means inhibition above about 30%). The following applies: yeast transport mutant growth, absorbance 615 nm, 18 h; stronger effect = higher value.
Setting [7] is: H69AR cells + 2 uM doxorubicin, measured here: viability with 2 uM doxorubicin, stronger effect = lower value.
Setting [8] is: H69AR cells, compound alone cytotoxicity.

`CCOC(=O)c1cnc(C(C)(C)C)[nH]c1=O`: the viability in assay [1] was 106% (inactive); in assay [2], 102% (inactive); in assay [3], 95.8% (inactive); in assay [4] (setting [7]), 88%; in assay [4] (setting [8]), 95.8%. Also, in assay [4] (H69AR cells + 2 uM doxorubicin), the differential viability (reversal) was 7.84% (inactive). In addition, the figures for the inhibition in assay [5] and in assay [6] were -6.22% (inactive) and -0.91% (inactive), respectively.
Regarding `Cc1cnc(NC(=O)C2=C(O)c3ccccc3S(=O)(=O)N2C)s1`, the viability in assay [1] was 102% (inactive); in assay [2], 84% (inactive); in assay [3], 89.9% (inactive); in assay [4] (setting [7]), 89.3%; in assay [4] (setting [8]), 89.9%. For the same molecule, the differential viability (reversal) in assay [4] (H69AR cells + 2 uM doxorubicin) was 0.62% (inactive). Besides, the inhibition in assay [5] was 3.51% (inactive); in assay [6] it was -2.83% (inactive).
As for `COc1ccc(S(=O)(=O)NCCSCc2ccco2)cc1Cl`, the viability was 48% (inactive) in assay [1]; 102% (inactive) in assay [2]; 92.4% (inactive) in assay [3]; 91.3% in assay [4] (setting [7]); 92.4% in assay [4] (setting [8]). In assay [4] (H69AR cells + 2 uM doxorubicin), the differential viability (reversal) was 1.13% (inactive). Moreover, the inhibition in assay [5] is -6.3% (inactive); in assay [6] it was 4% (inactive).
As to `CCn1c(SCC(=O)N2CCN(c3ccc(Cl)cc3)CC2)nc2ccccc2c1=O`, the viability in assay [1] is 96% (inactive); in assay [2], 77.2% (inactive); in assay [3] it was 78.6% (inactive); in assay [4] (setting [7]), 91.5%; in assay [4] (setting [8]), 78.6%. Moreover, the differential viability (reversal) in assay [4] (H69AR cells + 2 uM doxorubicin) was -12.9% (inactive). For the same molecule, the figures for the inhibition in assay [5] and in assay [6] were 5.89% (inactive) and 25.5% (inactive), respectively.
In the case of `Cc1[nH]nc(-c2ccc(O)c(C)c2O)c1-c1cnn(-c2ccccc2)c1`, the viability in assay [1] is 93% (inactive); in assay [2] it was 85.4% (inactive); in assay [3], 94.2% (inactive); in assay [4] (setting [7]), 82.1%; in assay [4] (setting [8]), 94.2%. In addition, in assay [4] (H69AR cells + 2 uM doxorubicin), the differential viability (reversal) is 12% (inactive). In addition, the inhibition in assay [5] is -4.52% (inactive); in assay [6] it was -3.27% (inactive).
As to `CCOC(=O)C1C2C=CC3(CN(Cc4ccco4)C(=O)C13)O2` (centres undefined), the viability in assay [1] was 97% (inactive); in assay [2] it was 95.6% (inactive); in assay [3], 96.5% (inactive); in assay [4] (setting [7]), 89.7%; in assay [4] (setting [8]), 96.5%. The differential viability (reversal) in assay [4] (H69AR cells + 2 uM doxorubicin) was 6.86% (inactive). Further, the figures for the inhibition in assay [5] and in assay [6] were -6.99% (inactive) and 1.45% (inactive), respectively.
With `Cc1ccc(NC2=NCC(=O)N2c2ccc3c(c2)OCCO3)c(C)c1`, the viability was 84% (inactive) in assay [1]; 95.7% (inactive) in assay [2]; 99.4% (inactive) in assay [3]; 98.7% in assay [4] (setting [7]); 99.4% in assay [4] (setting [8]). Further, in assay [4] (H69AR cells + 2 uM doxorubicin), the differential viability (reversal) was 0.67% (inactive). For the same molecule, the figures for the inhibition in assay [5] and in assay [6] were -6.16% (inactive) and -2.9% (inactive), respectively.
`Cc1cc(C(=O)COC(=O)c2n[nH]c3ccccc23)c(C)n1C`: the viability is 83% (inactive) in assay [1]; 90.4% (inactive) in assay [2]; 88.6% (inactive) in assay [3]; 82.6% in assay [4] (setting [7]); 88.6% in assay [4] (setting [8]). Further, the differential viability (reversal) in assay [4] (H69AR cells + 2 uM doxorubicin) is 5.96% (inactive). The inhibition in assay [5] is -9.18% (inactive); in assay [6], -4% (inactive).
With `O=C(Nc1ccccn1)N1CCOCC1`, the viability was 123% (inactive) in assay [1]; 110% (inactive) in assay [2]; 95.5% (inactive) in assay [3]; 89.1% in assay [4] (setting [7]); 95.5% in assay [4] (setting [8]). Moreover, the differential viability (reversal) in assay [4] (H69AR cells + 2 uM doxorubicin) is 6.42% (inactive). Also, the inhibition was -7.3% (inactive) in assay [5] and -5.45% (inactive) in assay [6].
With `NS(=O)(=O)c1cc2c(cc1Cl)NC(CSCc1ccccc1)=NS2(=O)=O`, the viability in assay [1] was 115% (inactive); in assay [2] it was 89.2% (inactive); in assay [3], 92.6% (inactive); in assay [4] (setting [7]), 89.6%; in assay [4] (setting [8]) it was 92.6%. Moreover, the differential viability (reversal) in assay [4] (H69AR cells + 2 uM doxorubicin) is 2.97% (inactive). Moreover, the results for the inhibition in assay [5] and in assay [6] were -4.29% (inactive) and 0.67% (inactive), respectively.
For the molecule `CC(=O)Nc1ccc(S(=O)(=O)N2CCN(c3cc(C)nc4ccccc34)CC2)cc1`, the viability in assay [1] was 103% (inactive); in assay [2], 96.7% (inactive); in assay [3] it was 87.1% (inactive); in assay [4] (setting [7]), 86.2%; in assay [4] (setting [8]) it was 87.1%. The differential viability (reversal) in assay [4] (H69AR cells + 2 uM doxorubicin) was 0.84% (inactive). Moreover, the inhibition in assay [5] is -5.41% (inactive); in assay [6], -3.09% (inactive).
With `Cc1nn(Cc2ccccc2)c(C)c1NC(=O)c1cc(-c2ccco2)on1`, the viability in assay [1] was 103% (inactive); in assay [2] it was 108% (inactive); in assay [3], 102% (inactive); in assay [4] (setting [7]), 82.6%; in assay [4] (setting [8]) it was 102%. The differential viability (reversal) in assay [4] (H69AR cells + 2 uM doxorubicin) was 19.6% (inactive). Besides, the inhibition is -5.6% (inactive) in assay [5] and -0.55% (inactive) in assay [6].
`Cn1c(=O)c2c(nc(NCCCO)n2Cc2cccc(Br)c2)n(C)c1=O`: the viability in assay [1] is 91% (inactive); in assay [2], 104% (inactive); in assay [3], 85.7% (inactive); in assay [4] (setting [7]) it was 85.4%; in assay [4] (setting [8]), 85.7%. In addition, in assay [4] (H69AR cells + 2 uM doxorubicin), the differential viability (reversal) is 0.26% (inactive). For the same molecule, the inhibition in assay [5] is -5.73% (inactive); in assay [6] it was 3.64% (inactive).
As to `Cc1c(C=NCCOCc2ccccc2)cnn1C`, the viability in assay [1] was 92% (inactive); in assay [2], 109% (inactive); in assay [3], 96.2% (inactive); in assay [4] (setting [7]) it was 82.2%; in assay [4] (setting [8]), 96.2%. Moreover, the differential viability (reversal) in assay [4] (H69AR cells + 2 uM doxorubicin) is 14% (inactive). In addition, the figures for the inhibition in assay [5] and in assay [6] were 0% (inactive) and -0.48% (inactive), respectively.
As to `Cc1c(Cl)cccc1Nc1ccccc1C(=O)O`, the viability in assay [1] was 108% (inactive); in assay [2], 56.7% (inactive); in assay [3], 111% (inactive); in assay [4] (setting [7]), 102%; in assay [4] (setting [8]), 111%. In addition, the differential viability (reversal) in assay [4] (H69AR cells + 2 uM doxorubicin) is 9% (inactive). Further, the inhibition was -1.17% (inactive) in assay [5] and 5.33% (inactive) in assay [6].
As for `COC(=O)c1cccc(NC(=O)CN2CCN(Cc3ccccc3)CC2)c1`, the viability in assay [1] was 56% (inactive); in assay [2], 105% (inactive); in assay [3] it was 90.5% (inactive); in assay [4] (setting [7]), 93.4%; in assay [4] (setting [8]), 90.5%. The differential viability (reversal) in assay [4] (H69AR cells + 2 uM doxorubicin) is -2.89% (inactive). The inhibition in assay [5] was -5.34% (inactive); in assay [6] it was -0.36% (inactive).
Take `c1ccc(OCc2nc(-c3ccccc3)no2)cc1`: the viability is 98% (inactive) in assay [1]; 92.5% (inactive) in assay [2]; 93.5% (inactive) in assay [3]; 89.9% in assay [4] (setting [7]); 93.5% in assay [4] (setting [8]). In addition, the differential viability (reversal) in assay [4] (H69AR cells + 2 uM doxorubicin) is 3.62% (inactive). The inhibition in assay [5] is 0.14% (inactive); in assay [6], 29.5% (inactive).
Take `Cc1nc2scc(-c3ccco3)c2c(=O)n1/N=C/N(C)C`: the viability is 87% (inactive) in assay [1]; 76.1% (inactive) in assay [2]; 95.3% (inactive) in assay [3]; 92.6% in assay [4] (setting [7]); 95.3% in assay [4] (setting [8]). In assay [4] (H69AR cells + 2 uM doxorubicin), the differential viability (reversal) was 2.7% (inactive). The inhibition in assay [5] is -4.86% (inactive); in assay [6], -4.73% (inactive).
